# Laboratory results: ChEMBL document CHEMBL5303300, “EUbOPEN Chemogenomics Library - Multiplex” (2023)
# Where “and” joins values, the source holds several entries; their conditions need not be identical. Identical values can stand only once.
# Experiments:
# Fibroblast = assay: Multiplex assay against human fibroblast; assay type: toxicity, cell-based; details: number of replicates 2
# Summary of the method: (§1)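 Cells stained live at seeding with Hoechst33342, BioTracker Green Microtubule Cytoskeleton Dye, MitoTracker Red and Annexin V Alexa Fluor 680 were imaged on a CQ1 microscope at 37°C and 5% CO2 after compound addition. Their classification by CellPathfinder machine-learning gating ran from Hoechst high-intensity objects versus normal cells, to healthy, pyknosed or fragmented nuclei among normal cells, to mitotic or apoptotic among pyknosed cells. Tubulin, mitochondrial-mass and membrane-permeability phenotypes are per cents of healthy-nucleus cells.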
# HEK-293T = assay: Multiplex assay against HEK293T; assay type: toxicity, cell-based; details: human, number of replicates 2; summary of the method: as §1
# [1] = 12 h, 1 µM, compound concentration 1 uM
# [2] = 12 h, 10 µM, compound concentration 10 uM
# [3] = 24 h, 1 µM, compound concentration 1 uM
# [4] = 24 h, 10 µM, compound concentration 10 uM
# [5] = 48 h, 1 µM, compound concentration 1 uM
# [6] = 48 h, 10 µM, compound concentration 10 uM
structure (smiles),measurement,setting,value
COC(=O)c1ccc2c(c1)NC(=O)/C2=C(\Nc1ccc(-c2nccn2C)cc1)c1ccccc1,Population Apoptotic (%),Fibroblast; [1],35% and 43%
same,Population Fragmented Nuclei (%),Fibroblast; [1],10% and 29%
same,Population Healthy Nuclei (%),Fibroblast; [1],72% and 51%
same,Population Hoechst High Intensity Objects (%),Fibroblast; [1],0%
same,Population Membrane Permeable-Phenotype (%),Fibroblast; [1],2% and 1%
same,Population Mitochondria Different-Phenotype (%),Fibroblast; [1],1% and 3%
same,Population Mitotic Cells (%),Fibroblast; [1],64% and 56%
same,Population Normal (%),Fibroblast; [1],99%
same,Population Pyknosed Nuclei (%),Fibroblast; [1],17% and 19%
same,Population Tubulin-Different-Phenotype (%),Fibroblast; [1],7% and 9%
same,Total Cell Count,Fibroblast; [1],195 and 242
same,Population Apoptotic (%),Fibroblast; [2],50% and 45%
same,Population Fragmented Nuclei (%),Fibroblast; [2],21% and 17%
same,Population Healthy Nuclei (%),Fibroblast; [2],59% and 62%
same,Population Hoechst High Intensity Objects (%),Fibroblast; [2],0%
same,Population Membrane Permeable-Phenotype (%),Fibroblast; [2],13% and 9%
same,Population Mitochondria Different-Phenotype (%),Fibroblast; [2],2%
same,Population Mitotic Cells (%),Fibroblast; [2],50% and 54%
same,Population Normal (%),Fibroblast; [2],100% and 99%
same,Population Pyknosed Nuclei (%),Fibroblast; [2],18% and 19%
same,Population Tubulin-Different-Phenotype (%),Fibroblast; [2],67% and 56%
same,Total Cell Count,Fibroblast; [2],317 and 270
same,Population Apoptotic (%),Fibroblast; [3],64% and 60%
same,Population Healthy Nuclei (%),Fibroblast; [3],74% and 53%
same,Population Hoechst High Intensity Objects (%),Fibroblast; [3],0%
same,Population Membrane Permeable-Phenotype (%),Fibroblast; [3],3%
same,Population Mitochondria Different-Phenotype (%),Fibroblast; [3],0%
same,Population Mitotic Cells (%),Fibroblast; [3],35% and 39%
same,Population Normal (%),Fibroblast; [3],99%
same,Population Pyknosed Nuclei (%),Fibroblast; [3],15% and 14%
same,Population Tubulin-Different-Phenotype (%),Fibroblast; [3],11% and 8%
same,Total Cell Count,Fibroblast; [3],180 and 255
same,Population Apoptotic (%),Fibroblast; [4],70% and 67%
same,Population Fragmented Nuclei (%),Fibroblast; [4],24%
same,Population Healthy Nuclei (%),Fibroblast; [4],59% and 54%
same,Population Hoechst High Intensity Objects (%),Fibroblast; [4],0%
same,Population Membrane Permeable-Phenotype (%),Fibroblast; [4],5% and 6%
same,Population Mitochondria Different-Phenotype (%),Fibroblast; [4],8% and 6%
same,Population Mitotic Cells (%),Fibroblast; [4],29% and 32%
same,Population Normal (%),Fibroblast; [4],99%
same,Population Pyknosed Nuclei (%),Fibroblast; [4],16% and 21%
same,Population Tubulin-Different-Phenotype (%),Fibroblast; [4],60% and 43%
same,Total Cell Count,Fibroblast; [4],317 and 264
same,Population Apoptotic (%),Fibroblast; [5],48% and 73%
same,Population Healthy Nuclei (%),Fibroblast; [5],69% and 56%
same,Population Hoechst High Intensity Objects (%),Fibroblast; [5],0%
same,Population Membrane Permeable-Phenotype (%),Fibroblast; [5],1% and 3%
same,Population Mitochondria Different-Phenotype (%),Fibroblast; [5],0%
same,Population Mitotic Cells (%),Fibroblast; [5],51% and 26%
same,Population Normal (%),Fibroblast; [5],100% and 99%
same,Population Pyknosed Nuclei (%),Fibroblast; [5],20% and 9%
same,Population Tubulin-Different-Phenotype (%),Fibroblast; [5],3% and 8%
same,Total Cell Count,Fibroblast; [5],182 and 256
same,Population Apoptotic (%),Fibroblast; [6],84% and 86%
same,Population Fragmented Nuclei (%),Fibroblast; [6],22% and 26%
same,Population Healthy Nuclei (%),Fibroblast; [6],62% and 56%
same,Population Hoechst High Intensity Objects (%),Fibroblast; [6],0% and 1%
same,Population Membrane Permeable-Phenotype (%),Fibroblast; [6],5% and 6%
same,Population Mitochondria Different-Phenotype (%),Fibroblast; [6],5% and 9%
same,Population Mitotic Cells (%),Fibroblast; [6],15% and 13%
same,Population Normal (%),Fibroblast; [6],100% and 98%
same,Population Pyknosed Nuclei (%),Fibroblast; [6],14% and 17%
same,Population Tubulin-Different-Phenotype (%),Fibroblast; [6],45% and 38%
same,Total Cell Count,Fibroblast; [6],302 and 261
same,Population Apoptotic (%),HEK-293T; [1],50% and 35%
same,Population Fragmented Nuclei (%),HEK-293T; [1],3% and 2%
same,Population Healthy Nuclei (%),HEK-293T; [1],86%
same,Population Hoechst High Intensity Objects (%),HEK-293T; [1],4%
same,Population Membrane Permeable-Phenotype (%),HEK-293T; [1],4% and 3%
same,Population Mitochondria Different-Phenotype (%),HEK-293T; [1],20% and 17%
same,Population Mitotic Cells (%),HEK-293T; [1],49% and 64%
same,Population Normal (%),HEK-293T; [1],95%
same,Population Pyknosed Nuclei (%),HEK-293T; [1],10% and 11%
same,Population Tubulin-Different-Phenotype (%),HEK-293T; [1],52% and 51%
same,Total Cell Count,HEK-293T; [1],677 and 686
same,Population Apoptotic (%),HEK-293T; [2],53% and 62%
same,Population Fragmented Nuclei (%),HEK-293T; [2],2% and 4%
same,Population Healthy Nuclei (%),HEK-293T; [2],83% and 81%
same,Population Hoechst High Intensity Objects (%),HEK-293T; [2],10% and 11%
same,Population Membrane Permeable-Phenotype (%),HEK-293T; [2],6% and 5%
same,Population Mitochondria Different-Phenotype (%),HEK-293T; [2],37% and 38%
same,Population Mitotic Cells (%),HEK-293T; [2],46% and 37%
same,Population Normal (%),HEK-293T; [2],89% and 88%
same,Population Pyknosed Nuclei (%),HEK-293T; [2],13% and 14%
same,Population Tubulin-Different-Phenotype (%),HEK-293T; [2],88% and 93%
same,Total Cell Count,HEK-293T; [2],504 and 530
same,Population Apoptotic (%),HEK-293T; [3],30% and 31%
same,Population Fragmented Nuclei (%),HEK-293T; [3],5% and 3%
same,Population Healthy Nuclei (%),HEK-293T; [3],87% and 88%
same,Population Hoechst High Intensity Objects (%),HEK-293T; [3],6% and 7%
same,Population Membrane Permeable-Phenotype (%),HEK-293T; [3],4% and 1%
same,Population Mitochondria Different-Phenotype (%),HEK-293T; [3],8% and 5%
